NLRP3 yeast inh – NALP3 inhibition in yeast. Yeast reconstituted NLRP3/ASC/caspase-1, beta-gal luminescence, 24 h. inhibition, % at 10 µM. 0.39% of 330,000 active. AID 2825;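 active means inhibition of 50% or more; inactive means inhibition below 50%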
PolyA inh – blocks polyadenylation in yeast reporter cells | 0.02% of 300,000 active | S. cerevisiae SKY197-pL101 polyadenylation reporter, beta-gal luminescence; efflux-impaired pdr1/pdr3 knockout yeast; score 100 = 6 SD above DMSO | activity score, % at 12 µM | AID 1875;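 active means lowest replicate activity score at least 50, where 100 means six control SD above control mean; inconclusive means lowest score under 50 but half or more replicates reach 50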;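 further: yeast exposed to compound for 9 h at 30 °C; higher score means more reporter readthrough which indicates perturbed polyadenylation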
T cruzi repl – blocks replication of Trypanosoma cruzi; inhibition, % (no concentration beside the values); T. cruzi beta-gal in NIH3T3, luminescence, 90 h; AID 1885; 1.4% of 300,000 active;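 active means mean inhibition across valid replicates above about 55%, limit read from the data; inconclusive means mean below that limit but half or more replicates reach it; inactive means mean below it, under half of replicates reach it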;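 further: signal also drops with host cell toxicity which is not excluded here; higher percent means less beta-gal luminescence so fewer parasites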
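Read-out: Parasite load inhibition, % | Test system: Mouse NIH/3T3 fibroblasts infected with β-gal-expressing T. cruzi Tulahuen C4 | Amount: 5,000 cells/well | Medium: DMEM, 2% fetal bovine serum | Signal: GalScreen β-gal luminescence, detergent lysis, 60 min | Timing: 3 h attach, ≥90 h co-culture | Also added: Tulahuen C4 trypomastigotes, 5000/well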
NALP1 yeast inh – inhibitors of NALP1 inflammasome in yeast; 0.61% of 280,000 active; S. cerevisiae NALP1/ASC/caspase-1 growth, X-gal OD620, 72 h; AID 2071; inhibition, % at 10 µM; in the data active means inhibition mostly above about 24%, no sharp cut-off; inactive means mostly below about 32%
Calb FLC – C. albicans growth modulation with fluconazole; 0.57% of 300,000 active; AID 1979; growth inhibition, % (concentration not given with the values); C. albicans CaCi-2 + fluconazole, Alamar Blue growth, 48 h;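 active means growth inhibition above about 58% in most replicates, limit read from the data, passing the limit was not always enough; inconclusive means exactly half the replicates above a set limit; inactive means most replicates below a set limit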;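 further: all wells also contain fluconazole at 8 µg/ml as a sub-toxic cotreatment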
L major viab – inhibitors of Leishmania major promastigote growth. Leishmania major promastigotes, resazurin fluorescence viability. AID 1063. inhibition, % at 10 µM. 9% of 200,000 active; in the data active means inhibition above about 50%;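 further: promastigotes grown with compound for 44 hours at 28 °C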
Of the large screens only hits and unclear results are named; the others gave an inactive call. The entries come from a sample that favours hits as a whole.

COc1ccc(NC(=O)CSc2nc(N)c3cc4c(nc3n2)CCCC4)c(OC)c1	none
COc1ccc(N(CC(=O)NCc2ccccn2)S(=O)(=O)c2ccccc2[N+](=O)[O-])c(OC)c1	none
CSc1nc(-c2ccccc2)cn1-c1ccc(NC(C)=O)cc1	none
Cc1ccc(NC(=O)NNC(=O)c2cc3ccccc3cc2O)cc1	Calb FLC inconclusive (no result: L major viab)
COc1ccc(CCN2C(=O)NC(NC(=O)CCc3ccccc3)(C(F)(F)F)C2=O)cc1OC (stereo unspecified)	L major viab 70
Cc1ccccc1Nc1nc(-c2cccnc2)nc2ccccc12	T cruzi repl 59, L major viab 78
COc1ccc(C[C@H]2CN3C(=NC[C@@H]3C(C)C)N2CCNC(=O)c2ccc(C)c(Br)c2)cc1	L major viab 99
Clc1ccc(-c2cn(-c3ccccc3)c3[n+]2CCS3)cc1	L major viab 70
CCOc1ccc(CN(C)CC(=O)Nc2cc(OC)c([N+](=O)[O-])cc2C)cc1	T cruzi repl 58.8
CCCn1c(=N)n(CCOCCOCCn2c(=N)n(CCC)c3ccccc32)c2ccccc21	L major viab 88 (no result: NLRP3 yeast inh, PolyA inh, T cruzi repl, NALP1 yeast inh, Calb FLC)
CCN(CC)S(=O)(=O)c1cc(NC(=O)COC(=O)c2sc3ccccc3c2Cl)ccc1C	L major viab 50
COC(=O)c1c(NC(=O)Cc2ccccc2)sc2c1CC(C)(C)NC2(C)C	none (no result: L major viab)
COc1ccc(NC(=O)NC23CC4(C)CC(C)(CC(C)(C4)C2)C3)cc1	L major viab 95
Cc1cc(NCc2ccncc2)ccc1Br	none
COc1cc2cc(CN(CCc3ccccc3C)C(=S)NCCCN3CCOCC3)c(=O)[nH]c2cc1OC	none
CCCC(C(=O)NCc1ccco1)N(C(=O)CNS(=O)(=O)c1ccc(Cl)cc1)C1CCCC1 (stereo unspecified)	L major viab 66.8
CCOc1cccc2sc(N(CCCN(C)C)C(=O)c3ccc(S(=O)(=O)N(C)c4ccccc4)cc3)nc12	T cruzi repl 56, L major viab 88
Cc1cccc(CN2CCSc3sccc3C2=O)c1	none
O=C(NCc1ccco1)c1sc(=S)n2c1[nH]c(=O)c1ccccc12	Calb FLC 93
CCc1c(C)[nH]c2nc3ccccc3n2c1=O	L major viab 94
O=C1c2cccc3c(O)ccc(c23)C(=O)N1Cc1ccccc1	Calb FLC 99.5
C=CC(O)(C#CCN(CC)CC)c1ccccc1 (stereo unspecified)	Calb FLC inconclusive
COc1cc2c(cc1OC)C(c1ccc(-c3ccc(Cl)cc3Cl)o1)=NCC2	none
COc1ccccc1N/C=C1/Sc2cc(Cl)ccc2NC1=O	none
O=C1[C@H]2[C@@H](c3ccc(Cl)cc3)N3C(=O)N(c4cccc(F)c4)C(=O)[C@@]3(Cc3ccc(Cl)cc3)[C@H]2C(=O)N1C1CCCCC1	T cruzi repl 61 (no result: L major viab)
O=C(CC(SCCO)c1ccc2c(c1)OCO2)c1cccs1 (stereo unspecified)	L major viab 73
c1coc(C2Nc3ccccc3C3OCCC23)c1 (stereo unspecified)	none
Cc1[nH]c2ccccc2c1SCc1nnc(SCc2ccc(Cl)cc2)n1C	T cruzi repl 59 (no result: L major viab)
Cc1nc(N)sc1C(=O)N1N=N1	none (no result: L major viab)
O=S(=O)(Nc1ccc2c(c1)nc1n2CCN(Cc2ccccc2)C1)c1ccccc1	L major viab 98
CC(C(=O)N1CCOCC1)n1cc([N+](=O)[O-])cn1 (stereo unspecified)	none
S=C(NCCc1ccccc1)Nc1cnc2ccccc2c1	none
CCOC(=O)C1=C(CP(=O)(c2ccccc2)c2ccccc2)NC(=O)NC1c1ccc(OC)cc1 (stereo unspecified)	none
COc1ccc(NC(=S)Nn2cnnc2)c(OC)c1	none (no result: PolyA inh, T cruzi repl, L major viab)
S=C(NCCCN1CCOCC1)Nc1ccc(Cl)cc1Cl	L major viab 99
COc1cccc(/C=N/NC(=O)C(=O)N2CCCC2)c1O	L major viab 53.2
COc1cccc(/C=N/NC(=O)Cn2nc(C)c([N+](=O)[O-])c2C)c1O	L major viab 81.9
C#CCCOC(=O)Nc1ccccc1	none (no result: Calb FLC, L major viab)
CSc1nc2ccc(NS(=O)(=O)c3ccccc3F)cc2s1	L major viab 59
O=C(NCC1COc2ccccc2O1)c1ccc(NC(=O)c2ccco2)cc1 (stereo unspecified)	L major viab 55.1
C(=C\c1ccccc1)/CN1CCN(Cc2nc(Cc3ccccc3)no2)CC1	L major viab 80
N#CCCN(Cc1cccnc1)C(=S)NC(=O)c1ccccc1	none (no result: PolyA inh, T cruzi repl, NALP1 yeast inh, Calb FLC, L major viab)
